Source: ChEMBL document CHEMBL4014299, “Synthesis and anti-HIV activities of unsymmetrical long chain dicarboxylate esters of dinucleoside reverse transcriptase inhibitors” (Bioorg Med Chem Lett, 2017)
pEC50: −log10 of the molar value.

Experiment: Cytotoxicity against human P4R5 MAGI cells after 2 hrs by MTT assay
Assay type: cell-based
Settings: not given
Procedure, shortened: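 Cytotoxicity to target cells by MTT assay, giving CC50 (50% toxic concentration). Run in triplicate (n = 3).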

| Structure (SMILES) | CC50 at 2 h [µM] |
| --- | --- |
| Cc1cn([C@H]2C[C@H](N=[N+]=[N-])[C@@H](COC(=O)CCCCCCC(=O)OC[C@H]3O[C@@H](n4cc(C)c(=O)[nH]c4=O)C[C@@H]3N=[N+]=[N-])O2)c(=O)[nH]c1=O | > 148 |
| Cc1cn([C@H]2C[C@H](F)[C@@H](COC(=O)CCC(=O)OC[C@@H]3O[C@H](n4ccc(N)nc4=O)CS3)O2)c(=O)[nH]c1=O | > 180 |
| Cc1cn([C@H]2C[C@H](N=[N+]=[N-])[C@@H](COC(=O)CCC(=O)OC[C@H]3O[C@@H](n4cc(C)c(=O)[nH]c4=O)C[C@@H]3N=[N+]=[N-])O2)c(=O)[nH]c1=O | > 162 |
| Cc1cn([C@H]2C[C@H](F)[C@@H](COC(=O)CCCCCCCCCCCCC(=O)O)O2)c(=O)[nH]c1=O | > 61 |
| Cc1cn([C@H]2C[C@H](F)[C@@H](COC(=O)CCCCCCCCCCCCC(=O)OC[C@@H]3O[C@H](n4cc(F)c(N)nc4=O)CS3)O2)c(=O)[nH]c1=O | > 42 |
| Cc1cn([C@H]2C[C@H](N=[N+]=[N-])[C@@H](COC(=O)CCC(=O)OC[C@H]3O[C@@H](n4cc(C)c(=O)[nH]c4=O)C[C@@H]3F)O2)c(=O)[nH]c1=O | > 168 |
| Cc1cn([C@H]2C[C@H](F)[C@@H](COC(=O)CCC(=O)OC[C@H]3O[C@@H](n4cc(C)c(=O)[nH]c4=O)C[C@@H]3F)O2)c(=O)[nH]c1=O | > 175 |
| Cc1cn([C@H]2C[C@H](F)[C@@H](COC(=O)CCCCCCCCCCCCC(=O)OC[C@@H]3O[C@H](n4ccc(N)nc4=O)CS3)O2)c(=O)[nH]c1=O | > 43 |
| Nc1ccn([C@@H]2CS[C@H](COC(=O)CCCCCCC(=O)OC[C@@H]3O[C@H](n4ccc(N)nc4=O)CS3)O2)c(=O)n1 | > 168 |
| Cc1cn([C@H]2C[C@H](F)[C@@H](COC(=O)CCCCCCC(=O)OC[C@H]3O[C@@H](n4cc(C)c(=O)[nH]c4=O)C[C@@H]3F)O2)c(=O)[nH]c1=O | > 160 |
| Nc1ccn([C@@H]2CS[C@H](COC(=O)CCCCCCCCCCCCC(=O)OC[C@@H]3O[C@H](n4cc(F)c(N)nc4=O)CS3)O2)c(=O)n1 | > 43 |
| Cc1cn([C@H]2C[C@H](N=[N+]=[N-])[C@@H](COC(=O)CCC(=O)OC[C@@H]3O[C@H](n4ccc(N)nc4=O)CS3)O2)c(=O)[nH]c1=O | > 173 |
| Cc1cn([C@H]2C[C@H](F)[C@@H](CO)O2)c(=O)[nH]c1=O [ALOVUDINE] | > 410 |
| Nc1nc(=O)n([C@@H]2CS[C@H](CO)O2)cc1F [EMTRICITABINE] | > 200 |
| Nc1ccn([C@@H]2CS[C@H](CO)O2)c(=O)n1 [LAMIVUDINE] | 80.3 |
| Cc1cn([C@H]2C[C@H](N=[N+]=[N-])[C@@H](CO)O2)c(=O)[nH]c1=O [ZIDOVUDINE] | > 374 |

Experiment: Inhibition of HIV1 3B […] reverse transcriptase infected in human P4R5 MAGI cells assessed as reduction in viral infection after 2 hrs by Galacto-Star beta-galactosidase reporter gene assay
Assay type: cell-based
Settings: Human immunodeficiency virus 1, 3B
Procedure, shortened: (§1)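 Single-round infection against cell-free virus: compounds, virus and target cells incubated together 2 h, cells washed, then cultured a further 48 h. Infection read as HIV-LTR-driven galactosidase expression; EC50 = 50% effective concentration. Line 2 uses the X4 (lymphocytotropic) strain, line 3 the R5 (monocytotropic) strain. DMSO served as negative control and dextran sulfate as positive control. Triplicate (n = 3).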

| pEC50 | Structure (SMILES) |
| --- | --- |
| 6.70 | Cc1cn([C@H]2C[C@H](N=[N+]=[N-])[C@@H](COC(=O)CCCCCCC(=O)OC[C@H]3O[C@@H](n4cc(C)c(=O)[nH]c4=O)C[C@@H]3N=[N+]=[N-])O2)c(=O)[nH]c1=O |
| 4.35 | Cc1cn([C@H]2C[C@H](F)[C@@H](COC(=O)CCC(=O)OC[C@@H]3O[C@H](n4ccc(N)nc4=O)CS3)O2)c(=O)[nH]c1=O |
| 4.85 | Cc1cn([C@H]2C[C@H](N=[N+]=[N-])[C@@H](COC(=O)CCC(=O)OC[C@H]3O[C@@H](n4cc(C)c(=O)[nH]c4=O)C[C@@H]3N=[N+]=[N-])O2)c(=O)[nH]c1=O |
| 5.74 | Cc1cn([C@H]2C[C@H](F)[C@@H](COC(=O)CCCCCCCCCCCCC(=O)O)O2)c(=O)[nH]c1=O |
| 7.33 | Cc1cn([C@H]2C[C@H](F)[C@@H](COC(=O)CCCCCCCCCCCCC(=O)OC[C@@H]3O[C@H](n4cc(F)c(N)nc4=O)CS3)O2)c(=O)[nH]c1=O |
| 4.83 | Cc1cn([C@H]2C[C@H](N=[N+]=[N-])[C@@H](COC(=O)CCC(=O)OC[C@H]3O[C@@H](n4cc(C)c(=O)[nH]c4=O)C[C@@H]3F)O2)c(=O)[nH]c1=O |
| 5.43 | Cc1cn([C@H]2C[C@H](F)[C@@H](COC(=O)CCC(=O)OC[C@H]3O[C@@H](n4cc(C)c(=O)[nH]c4=O)C[C@@H]3F)O2)c(=O)[nH]c1=O |
| 7.00 | Cc1cn([C@H]2C[C@H](F)[C@@H](COC(=O)CCCCCCCCCCCCC(=O)OC[C@@H]3O[C@H](n4ccc(N)nc4=O)CS3)O2)c(=O)[nH]c1=O |
| 4.58 | Nc1ccn([C@@H]2CS[C@H](COC(=O)CCCCCCC(=O)OC[C@@H]3O[C@H](n4ccc(N)nc4=O)CS3)O2)c(=O)n1 |
| 6.40 | Cc1cn([C@H]2C[C@H](F)[C@@H](COC(=O)CCCCCCC(=O)OC[C@H]3O[C@@H](n4cc(C)c(=O)[nH]c4=O)C[C@@H]3F)O2)c(=O)[nH]c1=O |
| 6.74 | Nc1ccn([C@@H]2CS[C@H](COC(=O)CCCCCCCCCCCCC(=O)OC[C@@H]3O[C@H](n4cc(F)c(N)nc4=O)CS3)O2)c(=O)n1 |
| 4.79 | Cc1cn([C@H]2C[C@H](N=[N+]=[N-])[C@@H](COC(=O)CCC(=O)OC[C@@H]3O[C@H](n4ccc(N)nc4=O)CS3)O2)c(=O)[nH]c1=O |
| 6.10 | Cc1cn([C@H]2C[C@H](F)[C@@H](CO)O2)c(=O)[nH]c1=O [ALOVUDINE] |
| 5.72 | Nc1nc(=O)n([C@@H]2CS[C@H](CO)O2)cc1F [EMTRICITABINE] |
| 4.49 | Nc1ccn([C@@H]2CS[C@H](CO)O2)c(=O)n1 [LAMIVUDINE] |
| 4.46 | Cc1cn([C@H]2C[C@H](N=[N+]=[N-])[C@@H](CO)O2)c(=O)[nH]c1=O [ZIDOVUDINE] |

Experiment: Inhibition of HIV1 BaL […] reverse transcriptase infected in human P4R5 MAGI cells assessed as reduction in viral infection after 2 hrs by Galacto-Star beta-galactosidase reporter gene assay
Assay type: cell-based
Settings: Human immunodeficiency virus 1, BaL
Procedure, shortened: as §1

| pEC50 | Structure (SMILES) |
| --- | --- |
| > 6.82 | Cc1cn([C@H]2C[C@H](N=[N+]=[N-])[C@@H](COC(=O)CCCCCCC(=O)OC[C@H]3O[C@@H](n4cc(C)c(=O)[nH]c4=O)C[C@@H]3N=[N+]=[N-])O2)c(=O)[nH]c1=O |
| 4.37 | Cc1cn([C@H]2C[C@H](F)[C@@H](COC(=O)CCC(=O)OC[C@@H]3O[C@H](n4ccc(N)nc4=O)CS3)O2)c(=O)[nH]c1=O |
| 4.17 | Cc1cn([C@H]2C[C@H](N=[N+]=[N-])[C@@H](COC(=O)CCC(=O)OC[C@H]3O[C@@H](n4cc(C)c(=O)[nH]c4=O)C[C@@H]3N=[N+]=[N-])O2)c(=O)[nH]c1=O |
| 6.26 | Cc1cn([C@H]2C[C@H](F)[C@@H](COC(=O)CCCCCCCCCCCCC(=O)O)O2)c(=O)[nH]c1=O |
| 7.12 | Cc1cn([C@H]2C[C@H](F)[C@@H](COC(=O)CCCCCCCCCCCCC(=O)OC[C@@H]3O[C@H](n4cc(F)c(N)nc4=O)CS3)O2)c(=O)[nH]c1=O |
| 4.76 | Cc1cn([C@H]2C[C@H](N=[N+]=[N-])[C@@H](COC(=O)CCC(=O)OC[C@H]3O[C@@H](n4cc(C)c(=O)[nH]c4=O)C[C@@H]3F)O2)c(=O)[nH]c1=O |
| 5.52 | Cc1cn([C@H]2C[C@H](F)[C@@H](COC(=O)CCC(=O)OC[C@H]3O[C@@H](n4cc(C)c(=O)[nH]c4=O)C[C@@H]3F)O2)c(=O)[nH]c1=O |
| 7.15 | Cc1cn([C@H]2C[C@H](F)[C@@H](COC(=O)CCCCCCCCCCCCC(=O)OC[C@@H]3O[C@H](n4ccc(N)nc4=O)CS3)O2)c(=O)[nH]c1=O |
| 5.33 | Nc1ccn([C@@H]2CS[C@H](COC(=O)CCCCCCC(=O)OC[C@@H]3O[C@H](n4ccc(N)nc4=O)CS3)O2)c(=O)n1 |
| 6.30 | Cc1cn([C@H]2C[C@H](F)[C@@H](COC(=O)CCCCCCC(=O)OC[C@H]3O[C@@H](n4cc(C)c(=O)[nH]c4=O)C[C@@H]3F)O2)c(=O)[nH]c1=O |
| 7.14 | Nc1ccn([C@@H]2CS[C@H](COC(=O)CCCCCCCCCCCCC(=O)OC[C@@H]3O[C@H](n4cc(F)c(N)nc4=O)CS3)O2)c(=O)n1 |
| 4.72 | Cc1cn([C@H]2C[C@H](N=[N+]=[N-])[C@@H](COC(=O)CCC(=O)OC[C@@H]3O[C@H](n4ccc(N)nc4=O)CS3)O2)c(=O)[nH]c1=O |
| 5.48 | Cc1cn([C@H]2C[C@H](F)[C@@H](CO)O2)c(=O)[nH]c1=O [ALOVUDINE] |
| 6.15 | Nc1nc(=O)n([C@@H]2CS[C@H](CO)O2)cc1F [EMTRICITABINE] |
| 4.95 | Nc1ccn([C@@H]2CS[C@H](CO)O2)c(=O)n1 [LAMIVUDINE] |
| 3.89 | Cc1cn([C@H]2C[C@H](N=[N+]=[N-])[C@@H](CO)O2)c(=O)[nH]c1=O [ZIDOVUDINE] |
